MrgX1 agonist: agonists of human MrgX1 receptor, primary screen, HEK293 cells, Fluo-4 calcium flux; Mas-related G-protein coupled receptor member X1 (Homo sapiens), Q96LB2; Fluo-4 calcium fluorescence, agonist mode; stronger effect = higher value; B-score at 10 µM; 310,000 tested, 0.44% active; AID 588627, 2011;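 active means calcium response B-score plate-corrected fluorescence ratio at least 3 library SD, with starting fluorescence B-score inside 5 SD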
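Test system: Stable human MrgX1 HEK293 cell line | Schedule: Overnight plating before 1 h dye loading | Read-out basis: Baseline-normalised fluorescence change ratio, B-scored | Detection: Kinetic calcium dye fluorescence, Fluo-4 NW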
RGS4 act: RGS4 potentiators or activators, primary screen, cell-based, HEK293 M3R inducible RGS4, calcium flux; B-score at 10 µM; carbachol calcium flux Fluo4; stronger effect = lower value; 310,000 tested, 0.92% active;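 active means B-score of the integrated calcium signal more than 4 SD below the library mean, with starting fluorescence not abnormally high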;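 further: negative B-score means reduced calcium response which marks RGS4 activation or potentiation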
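Reagent: ECmax carbachol challenge; Test system: M3R-expressing HEK293 line, RGS4 induced by doxycycline; Schedule: overnight RGS4 induction, 30 min dye load 37 °C, 20 min compound RT; Detection: calcium dye Fluo4 fluorescence; Read-out: Agonist-evoked peak-minus-minimum fluorescence over baseline, integrated ratio, B score.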
RGS4 block: RGS4 inhibitors, primary screen, cell-based, HEK293 M3R inducible RGS4, calcium flux; 310,000 tested, 0.45% active; B-score at 10 µM; Regulator of G-protein signaling 4 (Homo sapiens), P49798; Fluo-4 calcium flux; stronger effect = higher value; triggered by carbachol at its EC20; AID 463165, 2010;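 active means B-score, a plate-corrected calcium signal, over three deviations above library mean, with baseline fluorescence within five deviations of library mean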;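 further: RGS4 expression induced by doxycycline in cells with stable M3 receptor; B-score is computed from the integrated fluorescence ratio over baseline after carbachol; higher B-score means a larger calcium signal and so more RGS4 inhibition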
Target sequence (P49798 whole entry, looked up): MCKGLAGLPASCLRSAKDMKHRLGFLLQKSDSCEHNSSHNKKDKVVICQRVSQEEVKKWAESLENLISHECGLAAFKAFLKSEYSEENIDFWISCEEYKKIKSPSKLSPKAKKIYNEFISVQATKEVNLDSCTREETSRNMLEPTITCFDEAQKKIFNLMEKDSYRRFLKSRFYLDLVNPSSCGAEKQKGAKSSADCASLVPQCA
MrgX1 allo act: positive allosteric modulators of MrgX1, primary screen, HEK293 cells, Fluo-4 calcium flux; 310,000 tested, 0.63% active; B-score at 10 µM; FDSS; stronger effect = higher value; Mas-related G-protein coupled receptor member X1 (Homo sapiens), Q96LB2;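 active means plate-corrected calcium response at least 3 library SD above typical, normal starting fluorescence, not activating the receptor alone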;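 further: compound read alongside a low EC10 to EC30 dose of BAM8-22 agonist; peak minus trough fluorescence over baseline measured at the second addition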
MrgX1 antag: antagonists of human MrgX1 receptor, primary screen, HEK293 cells, Fluo-4 calcium flux | Mas-related G-protein coupled receptor member X1 (Homo sapiens), Q96LB2 | BAM8-22 antagonism; stronger effect = lower value | B-score at 10 µM | 310,000 tested, 1.3% active | AID 588676, 2011;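 active means calcium-response B-score plate-corrected more than 3 library SD below zero, starting fluorescence within 5 deviations, no agonist response on first addition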;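 further: peak minus trough fluorescence over baseline after final BAM8-22 challenge near maximal dose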
RGS4 act valid: reduced carbachol calcium response, RGS4-induced M3R cells, confirmation, RGS4 activator project, cell-based, HEK293 M3R/RGS4 inducible, calcium flux, duplicate. shares compounds with RGS4 act. 1,100 tested, 89% active. inhibition, % at 10 µM. carbachol calcium flux Fluo4;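 active means inhibition above 3 SD of the buffer control wells, cut at about 41% in these data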;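 further: signal is the integrated peak-minus-minimum Fluo4 fluorescence over baseline ratio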
RGS4 act ctr: RGS4 activator counter-screen hit in non-induced cells; shares compounds with RGS4 act; HEK293 M3R non-induced RGS4, Fluo4 calcium flux; after carbachol challenge at its EC90; inhibition, % at 10 µM; 1,100 tested, 82% active; AID 602283;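 active means inhibition exceeding 3 SD of buffer-only control wells, cut at about 26% in these data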;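 further: percent drop in integrated peak-minus-baseline over baseline Fluo4 ratio after carbachol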
* marks the source's active call; other numbers are inactive results; i = inactive; / = no result given. Hits are enriched below; roughly 3.5% of the tested compounds scored in any of these assays.

SMILES	MrgX1 agonist	RGS4 act	RGS4 block	MrgX1 allo act	MrgX1 antag	RGS4 act valid	RGS4 act ctr
CC(=O)c1ccc(N2CCN(CC(O)COC(c3ccccc3)c3ccccc3C)CC2)cc1 (centres undefined)	i	-11*	i	i	i	94*	83*
O=C(CSc1ncn(-c2ccccc2)n1)Nc1ccc(Br)cn1	i	i	i	i	i	/	/
O=C(Nc1ccc(Br)c(C(F)(F)F)c1)c1ccccc1	i	i	i	i	i	/	/
O=C(c1cccc(-n2cccc2)c1)N1CCN(S(=O)(=O)c2ccccc2)CC1	i	i	i	i	i	/	/
COC(=O)c1ccc(NC(=S)NN2CCCCC2c2cccnc2)cc1 (centres undefined)	i	i	i	i	i	/	/
COc1cc(NC(=O)C2CCCCC2)c(OC)cc1NC(=O)CCC(=O)NCc1ccco1	i	i	i	i	i	/	/
COc1ccc(-c2csc3ncnc(N4CCN(S(=O)(=O)c5cccs5)CC4)c23)cc1	i	-8.2*	i	i	i	42*	84*
CC(C)n1cc([C@@H]2C[C@H]3CN(Cc4cccc(Cl)c4)C(=O)[C@]34CCCN24)cn1	i	-7.6*	i	i	i	46*	84*
O=C(/C=C/c1ccco1)Nc1ccc2c(c1)OCCO2	i	i	i	i	i	/	/
CCOc1cc(/C=N/NC(=O)c2ccc(CN3CCOCC3)cc2)ccc1OC	i	i	i	i	i	/	/
CCc1ccc2c(c1)Sc1ccccc1CC2N1CCN(C)CC1 (centres undefined)	i	-8.9*	i	i	i	92*	90*
Cc1nc2ccc(NC(=O)c3cccc(S(=O)(=O)N(C)c4ccccc4)c3)cc2s1	i	-8.9*	i	i	i	88*	69*
O=C(c1cccc(COc2ccc(Cl)cc2Cl)c1)N1CCN(c2ccccn2)CC1	i	-7.9*	i	i	i	94*	80*
COc1ccc(CN2CCCC(C(=O)c3ccc4c(c3)OCO4)C2)c(F)c1 (centres undefined)	i	-8.3*	i	i	i	91*	81*
O=C(Cc1n[nH]c(=O)c2ccccc12)OCC(=O)c1ccccc1Cl	i	i	i	i	i	/	/
O=C(NC(=S)NCc1ccccc1)c1cccs1	i	i	i	i	i	/	/
O=C(CNC(=O)Cc1ccccc1)NCC(=O)OCC(=O)c1ccc(F)cc1	i	i	i	i	i	/	/
Cc1cc(SCC(=O)c2ccccc2)n2nc(C)nc2n1	i	-9*	i	i	i	0	0
CCCOCC(O)COc1ccccc1C(=O)N1CCOCC1 (centres undefined)	i	i	i	i	i	/	/
Cc1cccn2c(=O)c3cc(C(=O)N4COCC4(C)C)sc3nc12	i	i	i	i	i	/	/
CCN(CC)CCC#CC(O)(c1ccccc1)C1CCCCC1 (centres undefined)	i	-8.6*	i	i	i	91*	93*
COc1ccc(CN2CCc3ccc(NC(=O)CCc4ccccc4OC)cc3C2)c(O)c1	i	-9.3*	i	i	i	90*	71*
Cc1cccc(-n2ncc3c(NCc4ccc5c(c4)OCO5)ncnc32)c1	i	i	i	i	i	/	/
CCN(Cc1ccc(OC)c(COC)c1)CC1CCCN(CCc2cccc(F)c2)C1 (centres undefined)	i	i	i	i	i	/	/
CCN(CC)CCOC(=O)C1(c2ccccc2)CCCC1	i	-9.1*	i	i	i	94*	93*
